Assay [1] relates to Influenza A virus (A/Puerto Rico/8/1934(H1N1)). Nature of the assay: Antiviral activity against Influenza A virus (A/PR/8/34 (H1N1)(NA-H274Y)) infected in MDCK cells assessed as reduction in virus-induced cytopathic effect after 48 hrs by microscopic analysis. The format is functional, organism-based. Put shortly:
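MDCK monolayers (5×10^4 cells/well, grown 24 h) were rinsed twice, infected with 100 TCID50 virus for 2 h at 37 °C in 5% CO2, and the inoculum was removed. Two-fold serial compound dilutions in DMEM with 1.5 µg/mL trypsin were added and incubated 48 h at 34 °C. CPE percentage was scored by microscope and EC50 fitted by non-linear regression.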
In general terms: Protection from cytopathic effect is a common read-out in antiviral testing.

Assay [2] relates to Matrix protein 2 (Influenza A virus (A/Udorn/307/1972(H3N2))), P0DOF8 [S31N]. Nature of the assay: Inhibition of Influenza A virus AM2 S31N mutant expressed in Xenopus laevis frog oocytes assessed as maximum reduction in channel current at 100 uM at pH 5.5 after 2 mins by TEVC assay. The format is cell-based. The method in brief: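 Xenopus laevis oocytes were microinjected with RNA expressing A/M2 S31N. Compound was applied for 2 min at pH 5.5 and the percentage inhibition of M2 current was recorded by two-electrode voltage clamp. Each measurement was repeated twice with different cells.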

The source made the active and inactive calls. No cut-off for these calls is given here.

Usually EC50 stands for the concentration at which the effect is half-maximal. Consider `C[C@@H]1C2CC(C[C@H]1NCc1sccc1C1CC1)C2(C)C` (single isomer, unassigned), for which, in assay [1], the EC50 was determined as 6.85 µM. Further, the inhibition entry in assay [2] was “inactive”.

Turning to `NC12CC3CC(CC(C3)C1)C2` [AMANTADINE], the EC50 in assay [1] is above 100 µM.

In the case of `CCOC(=O)C1=C[C@@H](OC(CC)CC)[C@H](NC(C)=O)[C@@H](N)C1` [OSELTAMIVIR], in assay [1], the half-maximal effective concentration (EC50) was above 10 µM.

These data come from ChEMBL document CHEMBL4130623, “Discovery of Highly Potent Pinanamine-Based Inhibitors against Amantadine- and Oseltamivir-Resistant Influenza A Viruses” (J Med Chem, 2018).
